These results are taken from ChEMBL document CHEMBL4513216, “Probing the Open Global Health Chemical Diversity Library for Multistage-Active Starting Points for Next-Generation Antimalarials” (ACS Infect Dis, 2020).

The series in a line: Toxicity liver stage against HepG2, at 10uM. The series is classed as cell-based. Details: test concentration 10 uM, cell line HepG2-A16-CD81EGFP. To be noted: human, HepG2-A16-CD81EGFP cells; read-out: INHIBITION
The procedure, abridged: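 Uninfected HepG2-A16-CD81EGFP cells, 3 × 10^3 per well, 1536-well, plated on prespotted compound at 10 μM final, parasite-free screening media added to match infected plates; puromycin 10 μM positive, DMSO 0.5% negative; run in parallel with 48 h PbLuc assay at 37 °C, 5% CO2; viability by CellTiter-Glo luminescence, normalized to controls.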
Regarding `CC(NC(=O)NCCN1CCCCCC1=O)c1nncn1C` (configuration not stated), the cytotoxicity at 10 µM is -7%.

Consider `Cc1ccc(C)c(OCCN2CCC(N3CCNC3=O)CC2)c1`, for which the cytotoxicity at 10 µM was found to be 1.85%.

In the case of `CC(C)(C)OC(=O)NCCC(=O)NCC(O)c1cccc(F)c1` (configuration not stated), the cytotoxicity at 10 µM is -2.48%.

For `COc1cccc(Nc2nc(C3CCCNC3)c3ccccn23)c1` (configuration not stated), the cytotoxicity at 10 µM was -0.47%.

As to `CSCC(=O)NCc1cc(Br)ccc1OC(F)F`, the cytotoxicity at 10 µM was -8.22%.

Regarding `CN1CC2(CCN(C(=O)c3ccc(-n4cnnc4)cc3Cl)CC2)OC1=O`, the cytotoxicity at 10 µM was 4.03%.

Consider `CCn1ccc(CNC(=O)c2cc(OC)cc(OC)c2)n1`, for which the cytotoxicity at 10 µM is 8.66%.

As to `O=C(O)c1ccc(=O)n(CC(c2ccc(Cl)cc2)N2CCOCC2)c1` (configuration not stated), the cytotoxicity at 10 µM was found to be 2.91%.

Turning to `Cn1cccc1C(=O)NS(=O)(=O)c1cnn(-c2ccccc2F)c1`, the cytotoxicity at 10 µM was -7.83%.

Turning to `Cc1csc(NC(=O)c2cccnc2N2CCOCC2)n1`, the cytotoxicity at 10 µM was -4.75%.

For the molecule `CC(C)(C)C(=O)NCCNc1cc(N2CCCC2)ncn1`, the cytotoxicity at 10 µM was -43%.

As for `C[S+]([O-])c1nncn1CC(=O)c1cccc(C(F)(F)F)c1` (configuration not stated), the cytotoxicity at 10 µM was -0.661%.

On to `CCN(CC)S(=O)(=O)c1ccc(CCC(=O)NCc2cc(C)on2)cc1`, for which the cytotoxicity at 10 µM was -3.09%.

With `O=C(O)CCc1cc2n(n1)CCN(Cc1ccc3[nH]ccc3c1)C2`, the cytotoxicity at 10 µM is -2.32%.

Consider `CCn1cnnc1CCNC(=O)C1COc2ccc(OC)cc2C1` (configuration not stated), for which the cytotoxicity at 10 µM is -1.31%.

Regarding `CCCc1nnc(NC(=O)NC(C)Cn2cccn2)s1` (configuration not stated), the cytotoxicity at 10 µM was -4.05%.

In the case of `O=C(NC1CC1)c1ccnc(-c2cc(NCCO)nc3[nH]ccc23)c1`, the cytotoxicity at 10 µM was 5.61%.

Consider `CNC(=O)CN1CCC(OCC2CCCO2)CC1` (configuration not stated), for which the cytotoxicity at 10 µM was found to be 1.99%.

Consider `Cc1n[nH]c2c1C(c1ccc3c(c1)OCCO3)SCC(=O)N2` (configuration not stated), for which the cytotoxicity at 10 µM is -0.37%.

For the molecule `Cc1ccc(CNC(c2cccc(F)c2)c2nccn2C)o1` (configuration not stated), the cytotoxicity at 10 µM worked out at 5.48%.

On to `Cc1nc(O)ccc1C(=O)N1CCCC1c1nc(-c2ccccc2)n[nH]1` (configuration not stated), for which the cytotoxicity at 10 µM was 0.636%.

Turning to `CC(=O)N(C)CC(=O)NCC1(c2cccc(C)c2)CCCC1`, the cytotoxicity at 10 µM is -2.37%.

For the molecule `OCCN1CCC(c2cncc(-c3cccc(Cl)c3)n2)CC1`, the cytotoxicity at 10 µM is -31.7%.

For the molecule `O=C1N(Cc2cccc(F)c2F)CCCC1(O)CN1CCCOCC1` (configuration not stated), the cytotoxicity at 10 µM was 18.3%.

`CN(C)C(=O)[C@]12CCCN(CC3CC3)C[C@H]1CN(c1ccccn1)C2`: the cytotoxicity at 10 µM was 3.68%.

Take `COc1ccc(COCC(=O)NC2CCc3nc(C)cn3C2)cc1` (configuration not stated): the cytotoxicity at 10 µM was 1.6%.

Take `CN(Cc1ccsc1)C(=O)c1cccc(NS(C)(=O)=O)c1`: the cytotoxicity at 10 µM is -5.72%.

As to `CN(C)S(=O)(=O)N1C[C@@H]2C[C@H](C(=O)Nc3ccccc3)[C@H](C1)O2`, the cytotoxicity at 10 µM is 5.86%.

On to `CCSCc1cccc(NCc2cccnc2)c1`, for which the cytotoxicity at 10 µM was -1.32%.

As to `Cc1ccc(C2CSCCN2C(=O)C2=CCCC2)o1` (configuration not stated), the cytotoxicity at 10 µM was -6.12%.

On to `CC(CO)Nc1ccc(-c2nc(Cc3ccc(F)cc3)no2)cn1` (configuration not stated), for which the cytotoxicity at 10 µM was -11.9%.

Take `CC(C)c1nsc(N2CCn3c(nnc3-c3ccccc3)C2)n1`: the cytotoxicity at 10 µM was -13.9%.

`CNc1cc(C(=O)N2CCC3(CC2)Nc2ccccc2NC3=O)ccn1`: the cytotoxicity at 10 µM is 3.46%.

Consider `COc1ccccc1C1Cn2c(C)cnc2CN1Cc1ccc(C)nc1` (configuration not stated), for which the cytotoxicity at 10 µM is -3.18%.

`Cc1ncc2c(n1)CN(CC1CCCCO1)CC2` (configuration not stated): the cytotoxicity at 10 µM was -2.3%.

Regarding `Cc1nn(C)c2c(N3CCN(C(=O)C4CCCCC4)CC3)ncnc12`, the cytotoxicity at 10 µM was 12.3%.

Consider `CSc1ccc(NC(=O)COCc2ccccc2)nc1`, for which the cytotoxicity at 10 µM turned out to be 7.01%.

As for `CC(CC(=O)NCCCn1cccn1)c1cccnc1` (configuration not stated), the cytotoxicity at 10 µM is -1.66%.

`O=C(NCc1nncn1C1CC1)c1ccccc1Oc1cccnc1`: the cytotoxicity at 10 µM is -4.97%.

For the molecule `c1ccc(N2CCOC(Cc3cccnc3)C2)cc1` (configuration not stated), the cytotoxicity at 10 µM was -26.3%.

On to `c1cnc(Nc2ccc(C3CCCCN3Cc3ccncc3)cn2)nc1` (configuration not stated), for which the cytotoxicity at 10 µM is -1.57%.

Take `Cc1cccc2cc(C(=O)N3CCSCC3)n(C)c12`: the cytotoxicity at 10 µM was 6.25%.

Consider `CCc1nnsc1C(=O)NCC1CN(CC(C)C)CCO1` (configuration not stated), for which the cytotoxicity at 10 µM is 0.537%.

On to `Fc1cccnc1N1CCC2(CNCCC2(F)F)C1` (configuration not stated), for which the cytotoxicity at 10 µM was -7.15%.

In the case of `NC(=O)CCSCc1ccc(Br)c(F)c1`, the cytotoxicity at 10 µM was -4.81%.

In the case of `COCCN1CCN(C(=O)c2ccc(COC)o2)[C@H]2CS(=O)(=O)C[C@H]21`, the cytotoxicity at 10 µM was -6.15%.

Regarding `Cc1nnc2ccc(NCC3(N4CCCCC4)CCOCC3)nn12`, the cytotoxicity at 10 µM is -3.59%.

`CNC(=O)[C@@]12CCCN(c3ncccn3)[C@@H]1CN(C(=O)NC(C)C)C2`: the cytotoxicity at 10 µM came out at 0.614%.

For `O=C(c1ccco1)N1CCc2ncnc(NCc3ccccn3)c2CC1`, the cytotoxicity at 10 µM was 5.61%.

For `O=C(Nc1ccccn1)c1ccc(F)c(S(=O)(=O)NC2CC2)c1`, the cytotoxicity at 10 µM came out at 4.37%.

As to `Cc1occc1C(=O)N1CCCS1(=O)=O`, the cytotoxicity at 10 µM was -11%.

For `CC(C)N1CCC(C(=O)N2CCN(c3cccc(C(=O)O)c3)CC2)CC1`, the cytotoxicity at 10 µM is 6.4%.

As to `CN(C)C[C@H]1O[C@H](Cc2cc(-c3ccccn3)on2)CC[C@@H]1O`, the cytotoxicity at 10 µM was -3.15%.

In the case of `CN1CC(C(=O)NCCc2ccc(Br)cc2F)CC1=O` (configuration not stated), the cytotoxicity at 10 µM came out at 2.43%.

As to `COc1cc(S(=O)(=O)N2C[C@@H](C)[C@@](C)(O)C2)c(C)cc1C`, the cytotoxicity at 10 µM is -2.06%.

As for `CN(CC1CCOC1)S(=O)(=O)c1cccc(C(=O)N2CCCCCC2)c1` (configuration not stated), the cytotoxicity at 10 µM is -0.825%.

As for `CC(C)NC(=O)CC(C)NCc1cc(Cl)ccc1F` (configuration not stated), the cytotoxicity at 10 µM is -40%.

Turning to `CC(=O)N[C@@H]1CN(C(=O)c2ccncc2)C[C@H]1c1ccc(C)cc1`, the cytotoxicity at 10 µM was determined as 4.58%.

For `CN(C)CCO[C@@H]1CC[C@H]2[C@H]1OCCN2C(=O)c1ccccc1F`, the cytotoxicity at 10 µM was determined as 2.25%.

`O=C(c1ccc2nccnc2c1)N1C[C@@H](CN2CCCC2)[C@@H](CO)C1`: the cytotoxicity at 10 µM stood at 4.23%.

Turning to `CC(C(=O)NCc1ccnc(N2CCOCC2)c1)n1cccn1` (configuration not stated), the cytotoxicity at 10 µM is -6.28%.

With `CCN1CCOCC2(CCCN(C(=O)c3ccccc3F)C2)C1` (configuration not stated), the cytotoxicity at 10 µM was -4.9%.

As to `Cc1nnnn1-c1cc(NCc2cc(C#N)ccc2F)ccc1F`, the cytotoxicity at 10 µM worked out at 0.685%.

As for `O=C(COCC1CC1)N1CCCC(n2ccnc2)C1` (configuration not stated), the cytotoxicity at 10 µM was 0.0481%.

For `c1coc(-c2noc(CN3CC(n4cccn4)C3)n2)c1`, the cytotoxicity at 10 µM came out at 2.96%.

With `CC(C)Oc1ccccc1CNC(=O)N(C)CC(F)F`, the cytotoxicity at 10 µM is -41.5%.

Regarding `O=C(O)c1cccc(CN2CCCC(Cc3ccn[nH]3)C2)c1` (configuration not stated), the cytotoxicity at 10 µM was found to be 5.39%.

Regarding `COc1ccc(C(=O)NS(=O)(=O)c2cncc(Br)c2)c(OC)c1`, the cytotoxicity at 10 µM is -0.402%.

For `CC(C)(C(=O)NCC(=O)NCc1ccccc1)c1ccccc1F`, the cytotoxicity at 10 µM is 4.63%.

Consider `O=C(c1ccsc1)N1CC[C@@H](N2CCOCC2)[C@@H]1Cc1ccccc1`, for which the cytotoxicity at 10 µM was -71.8%.

`Cc1noc(C)c1CN1CC[C@H]2OCC[C@@]2(C(=O)N(C)C)C1`: the cytotoxicity at 10 µM was -76.5%.

For the molecule `CSc1nccc(N2CCCC(c3nccn3C(C)C)C2)n1` (configuration not stated), the cytotoxicity at 10 µM was 7.72%.

For `CCN(CC)C(=O)c1nnsc1-c1ccc(Cl)cc1`, the cytotoxicity at 10 µM was 2.74%.

Regarding `O=C1O[C@@H]2CN(c3ccncc3)C[C@@H]2N1CCCc1ccc(F)cc1`, the cytotoxicity at 10 µM was -3.73%.

As for `Cc1nc(CN2CCCC23CCN(c2nc4ccccc4s2)CC3)co1`, the cytotoxicity at 10 µM is -1.99%.

In the case of `CCCc1cc(C(=O)NCCN2C(=O)c3ccccc3C2=O)[nH]n1`, the cytotoxicity at 10 µM was determined as 2.29%.

Take `O=C(c1ccno1)N1CCO[C@]2(CCC[C@@H]2COCc2ccncc2)C1`: the cytotoxicity at 10 µM was found to be 10.2%.

As to `CN(Cc1cccnc1)C1CC2(CCN(c3ncc(F)cn3)CC2)C1`, the cytotoxicity at 10 µM is 18%.

With `CCNc1c(C#N)c(=O)n(C)c(=O)n1C`, the cytotoxicity at 10 µM was 0.504%.

As for `Cc1ccc(C)c(CNC(=O)NC(C)(C(=O)O)c2ccco2)c1` (configuration not stated), the cytotoxicity at 10 µM was -10.8%.

On to `Cc1ccn2ncc(C(=O)N3CCCC(n4cccn4)C3)c2n1` (configuration not stated), for which the cytotoxicity at 10 µM was -24.3%.

Regarding `COc1nn(C)c2c1CCCN(C(=O)c1ccccc1)C2`, the cytotoxicity at 10 µM was -9.76%.

`Cc1noc(CS(=O)(=O)CC(=O)NC(C)c2ccccc2)n1` (configuration not stated): the cytotoxicity at 10 µM amounted to 9.81%.

Turning to `COc1cc(CNC(C)Cn2cccn2)cc(OC)c1` (configuration not stated), the cytotoxicity at 10 µM is 0.681%.

As for `O=C(NCc1nc(NC2CCCC2)c2cc(Cl)ccc2n1)c1cncs1`, the cytotoxicity at 10 µM came out at 4.15%.

In the case of `COc1c(C2CCCN2C(=O)c2ccnc(N(C)C)c2)c(C)nn1C` (configuration not stated), the cytotoxicity at 10 µM was 1.9%.

As to `CCc1nc(CN(C)C2CCN(CCOc3ccccc3)C2)no1` (configuration not stated), the cytotoxicity at 10 µM was -34.6%.

In the case of `CC(=O)N1CCN(C(C)C)CC(COc2ccccc2)C1` (configuration not stated), the cytotoxicity at 10 µM is -28.8%.

Take `Cn1ccnc1-c1noc(NCc2ccc(Br)cc2)n1`: the cytotoxicity at 10 µM was -4.32%.

Take `COc1ccc(CN2CCC3(CC(=O)N(c4cccc(F)c4)C3)C2)cc1` (configuration not stated): the cytotoxicity at 10 µM was -137%.

Consider `Cc1cc(C)c(C(=O)Nc2cccc(CN3CCC(CO)CC3)c2)o1`, for which the cytotoxicity at 10 µM was -140%.

As to `O=S(=O)(NC1CCCCC12OCCO2)c1ccc2c(c1)OCCO2` (configuration not stated), the cytotoxicity at 10 µM was -0.839%.

As to `COc1ccc(CN2CCCCCC2c2cccs2)c(OC)c1` (configuration not stated), the cytotoxicity at 10 µM came to 11%.

For `Cc1ccc(CNC2(Cc3cc(C(C)(C)O)on3)COC2)o1`, the cytotoxicity at 10 µM is -1.18%.

As for `Cc1ccc(-c2cc(C(F)(F)F)nc(N3CCOCC3)n2)s1`, the cytotoxicity at 10 µM was determined as 0.452%.

In the case of `O=C(NCc1csc(Br)c1)N1CCC(O)CC1`, the cytotoxicity at 10 µM was -11.8%.

Turning to `COCc1ncn2c1CN(C(=O)Nc1ccccc1)CC2`, the cytotoxicity at 10 µM was determined as 0.763%.
